Screening results as filed in PubChem BioAssay.
Hits are enriched below; roughly 2.6% of the tested compounds scored in any of these assays.
HTRA1 inhibitor: HTRA1 serine protease inhibitors, primary screen, biochemical, fluorescence polarization, HTS; inhibition, % at 5.96 µM; AID 504803, 2011; 340,000 tested, 0.5% active; recombinant HTRA1, FP-rhodamine activity-based probe; in the data active means inhibition above about 36%
SIAE inh: human SIAE inhibitors, primary screen, biochemical, fluorescence polarization, FP-Rh probe, 1536-well HTS | Sialate O-acetylesterase (Homo sapiens), Q9HAT2 | SIAE FP-Rh probe binding | inhibition, % at 9.66 µM | 370,000 tested, 0.69% active | AID 1053197, 2014;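 active means inhibition above a cutoff: mean of compounds within the control limits plus 3 SD of those, cut at about 17% in these data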
ABHD4 inh: ABHD4 inhibitors, primary screen, biochemical, fluorescence polarization, mouse. inhibition, % at 8.92 µM. 370,000 tested, 0.54% active. AID 720543, 2013. purified mABHD4, FP-Rh probe fluorescence polarization;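 active means inhibition exceeding the mean over every tested compound plus 3 SD, cut at about 30% in these data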
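Assay system: mABHD4 protein; medium: HEPES pH 7.0, NaCl, Pluronic buffer; dosing: 8.92 µM, single dose; schedule: 45 min + 60 min at 25 °C; signal: FP readout, ex 525 nm / em 598 nm; read-out: normalized percent inhibition of probe labeling; repeats: single replicate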
TCR CD3 inh: inhibitors of human TCR-CD3 interaction, primary screen, biochemical, fluorescence, TAMRA-labeled TCR probe; T-cell receptor (TCR); inhibition, % at 9.4 µM; 360,000 tested, 0.37% active; in the data active means inhibition above about 19%;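 further: recombinant mutant TCR 2C K166C tagged with TAMRA read by polarization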
PRMT1 inh: PRMT1 methyltransferase inhibitors, primary screen, biochemical, fluorescence polarization; 370,000 tested, 1.3% active; inhibition, % at 2.79 µM; recombinant PRMT1, activity-based probe fluorescence polarization;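 active means inhibition above about 21% made by adding two undisclosed values, limit read from the data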
Target sequence (Q99873 whole entry, looked up): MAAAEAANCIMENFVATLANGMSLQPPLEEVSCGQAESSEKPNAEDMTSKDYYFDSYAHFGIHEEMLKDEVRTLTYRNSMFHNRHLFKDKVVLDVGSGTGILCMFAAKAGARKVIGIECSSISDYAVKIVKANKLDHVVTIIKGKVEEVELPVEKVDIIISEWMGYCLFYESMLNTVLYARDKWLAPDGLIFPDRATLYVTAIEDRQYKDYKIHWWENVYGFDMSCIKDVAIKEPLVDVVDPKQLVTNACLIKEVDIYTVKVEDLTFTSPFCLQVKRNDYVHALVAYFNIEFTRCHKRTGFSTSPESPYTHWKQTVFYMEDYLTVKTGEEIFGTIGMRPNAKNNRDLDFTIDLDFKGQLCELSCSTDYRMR
PRMT1 confirm: PRMT1 methyltransferase inhibitors, confirmation, biochemical, fluorescence polarization, triplicate; shares compounds with PRMT1 inh; recombinant His-PRMT1, activity-based probe fluorescence polarization; inhibition, % at 2.79 µM; 3,300 tested, 42% active; AID 687036, 2013;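 active means mean inhibition across replicates above the hit cutoff derived for the earlier primary screen, cut at about 22% in these data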
mABHD4 conf: ABHD4 inhibitors, retest, confirmation, biochemical, fluorescence polarization, mouse; shares compounds with ABHD4 inh; purified mABHD4, FP-Rh probe fluorescence polarization; inhibition, % at 8.92 µM; 1,800 tested, 55% active;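 active means mean inhibition across replicates above the hit cutoff set in the primary screen, cut at about 30% in these data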
Large screens that a line does not name were inactive (follow-up assays come after a bar, where shown).

Oc1ccc(Br)cc1C=Nc1ccc2c3c(cccc13)CC2	ABHD4 inh 55, PRMT1 inh 56 | PRMT1 confirm inactive | mABHD4 conf inactive
O=C(NN1C(=O)/C(=C/C=C/c2ccco2)SC1=S)c1ccncc1	ABHD4 inh 49, PRMT1 inh 53 (no result: HTRA1 inhibitor) | PRMT1 confirm 52 | mABHD4 conf inactive
O=C(Nc1ccc(F)cc1)OCc1cn(Cc2c(F)cccc2F)nn1	none (no result: HTRA1 inhibitor, TCR CD3 inh)
CC(C)[C@H](NC(=O)OC(C)(C)C)c1nnc(S(=O)(=O)Cc2c(F)cccc2Cl)o1	ABHD4 inh 31, PRMT1 inh 30 | PRMT1 confirm inactive | mABHD4 conf inactive
CCn1cnc2cc(NCc3ccc(N(C)C)cc3)ccc21	none
O=c1c(-c2cccc3ccccc23)[n+]([O-])c2ccccc2n1O	ABHD4 inh 49, PRMT1 inh 25 | PRMT1 confirm inactive | mABHD4 conf inactive
C/C(=N\Nc1ccc(Cl)c(C(=O)O)c1)c1ccc[nH]1	ABHD4 inh 35, PRMT1 inh 32 | PRMT1 confirm inactive | mABHD4 conf 50
CSCc1ccc(C(=O)NCCSc2ccc(Br)cc2)cc1	none
NC(CO)C(=O)NNCc1ccc(O)c(O)c1O (stereo not given)	ABHD4 inh 37, PRMT1 inh 30 | PRMT1 confirm 41 | mABHD4 conf inactive
COc1ccc([C@H]2C(C#N)=C([S-])N[C@](C)(O)[C@@H]2[n+]2ccccc2)cc1	none (no result: HTRA1 inhibitor)
CC(c1ccccc1)n1cc(C(=O)N2CCCN(Cc3ccccc3)CC2)nn1 (stereo not given)	none (no result: HTRA1 inhibitor, TCR CD3 inh)
O=C(CCCN1C(=O)/C(=C\c2ccco2)SC1=S)Nc1ccc(O)cc1C(=O)O	ABHD4 inh 46, PRMT1 inh 62 | PRMT1 confirm 37 | mABHD4 conf inactive
COc1cc(C=C2C(=O)C=CC2=O)ccc1O	ABHD4 inh 37, PRMT1 inh 91 (no result: HTRA1 inhibitor) | PRMT1 confirm 100 | mABHD4 conf inactive
CC1OC(CC(=O)O)CC2=C1C(=O)c1c(O)cccc1C2=O (stereo not given)	ABHD4 inh 40, PRMT1 inh 95 | PRMT1 confirm 46 | mABHD4 conf 44
COC1=C(OC)C(=O)C(Sc2ccc3ccccc3c2)=CC1=O	ABHD4 inh 57, PRMT1 inh 95 | PRMT1 confirm 94 | mABHD4 conf 102
CCOC(=O)C1=C(C)N(c2ccccc2)C(=O)/C1=C\c1ccco1	none
Cc1ccc(NC(=O)CSc2nnc(-c3ccco3)c(-c3ccco3)n2)cc1	ABHD4 inh 41, PRMT1 inh 37 | PRMT1 confirm 77 | mABHD4 conf 36
CC[C@@]1(c2ccc(C)cc2)C(=O)N(C(=O)OC)N1C(=O)OC	none (no result: HTRA1 inhibitor, TCR CD3 inh)
Cc1nc(SCc2ccc(O)c([N+](=O)[O-])c2)n[nH]1	none
CNC(=S)NNC(=O)c1sccc1OCc1ccc(Cl)cc1Cl	none
COCCCNC(=O)CN1C(=O)C2CCCCN2C(=O)c2ccccc21 (stereo not given)	none (no result: HTRA1 inhibitor, TCR CD3 inh)
O=c1[nH]c(S)c(/C=C2\C=Nc3ccccc32)s1	ABHD4 inh 30, PRMT1 inh 48 (no result: HTRA1 inhibitor) | PRMT1 confirm 31 | mABHD4 conf 35
